Measured values as given in ChEMBL document CHEMBL4689842, “EUbOPEN Chemogenomics Library wave 1” (2021).

Legend:
Type in all cases: toxicity, cell-based
Fibroblast = experiment: Multiplex assay against human fibroblast
In short: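 Live cells were stained at seeding with Hoechst33342, BioTracker Green Microtubule Cytoskeleton Dye, MitoTracker Red and Annexin V Alexa Fluor 680, then imaged on a CQ1 microscope at 37°C and 5% CO2 after compound addition. CellPathfinder machine-learning gating split cells into Hoechst high-intensity objects or normal cells. Normal cells were split into healthy, pyknosed or fragmented nuclei, and pyknosed cells into mitotic or apoptotic. Tubulin, mitochondrial-mass and membrane-permeability phenotypes are per cents of healthy-nucleus cells.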

HEK-293T = experiment: Incucyte cell viability with HEK293T; conditions: human, 10 µM, compound concentration 10 uM; further: filed as whole numbers so only -1 and 0 and 1 occur
U2OS = experiment: Incucyte cell viability with U2OS; conditions: human, 10 µM, compound concentration 10 uM; further: filed as whole numbers so only -1 and 0 and 1 occur
[1] = 12 h, 1 µM, compound concentration 1 uM, replicate 1
[2] = 12 h, 1 µM, compound concentration 1 uM, replicate 2
[3] = 12 h, 10 µM, compound concentration 10 uM, replicate 1
[4] = 12 h, 10 µM, compound concentration 10 uM, replicate 2
[5] = 24 h, 1 µM, compound concentration 1 uM, replicate 1
[6] = 24 h, 1 µM, compound concentration 1 uM, replicate 2
[7] = 24 h, 10 µM, compound concentration 10 uM, replicate 1
[8] = 24 h, 10 µM, compound concentration 10 uM, replicate 2
[9] = 48 h, 1 µM, compound concentration 1 uM, replicate 1
[10] = 48 h, 1 µM, compound concentration 1 uM, replicate 2
[11] = 48 h, 10 µM, compound concentration 10 uM, replicate 1
[12] = 48 h, 10 µM, compound concentration 10 uM, replicate 2
[13] = 0 h, replicate number 1, timepoint 0 hours
[14] = 12 h, replicate number 1, timepoint 12 hours
[15] = 18 h, replicate number 1, timepoint 18 hours
[16] = 24 h, replicate number 1, timepoint 24 hours

CCCn1c(=O)c2[nH]c(C34CC5CC(CC3C5)C4)nc2n(CCC)c1=O [ROLOFYLLINE]
Population Apoptotic (%) (Fibroblast; [1]): 67%
Population Fragmented Nuclei (%) (Fibroblast; [1]): 13%
Population Healthy Nuclei (%) (Fibroblast; [1]): 55%
Population Hoechst High Intensity Objects (%) (Fibroblast; [1]): 9%
Population Membrane Permeable-Phenotype (%) (Fibroblast; [1]): 24%
Population Mitochondria Different-Phenotype (%) (Fibroblast; [1]): 10%
Population Mitotic Cells (%) (Fibroblast; [1]): 32%
Population Normal (%) (Fibroblast; [1]): 90%
Population Pyknosed Nuclei (%) (Fibroblast; [1]): 31%
Population Tubulin-Different-Phenotype (%) (Fibroblast; [1]): 63%
Total Cell Count (Fibroblast; [1]): 98
Population Apoptotic (%) (Fibroblast; [2]): 71%
Population Fragmented Nuclei (%) (Fibroblast; [2]): 4%
Population Healthy Nuclei (%) (Fibroblast; [2]): 88%
Population Hoechst High Intensity Objects (%) (Fibroblast; [2]): 3%
Population Membrane Permeable-Phenotype (%) (Fibroblast; [2]): 12%
Population Mitochondria Different-Phenotype (%) (Fibroblast; [2]): 15%
Population Mitotic Cells (%) (Fibroblast; [2]): 28%
Population Normal (%) (Fibroblast; [2]): 96%
Population Pyknosed Nuclei (%) (Fibroblast; [2]): 7%
Population Tubulin-Different-Phenotype (%) (Fibroblast; [2]): 20%
Total Cell Count (Fibroblast; [2]): 81
Population Apoptotic (%) (Fibroblast; [3]): 46%
Population Fragmented Nuclei (%) (Fibroblast; [3]): 13%
Population Healthy Nuclei (%) (Fibroblast; [3]): 42%
Population Hoechst High Intensity Objects (%) (Fibroblast; [3]): 13%
Population Membrane Permeable-Phenotype (%) (Fibroblast; [3]): 23%
Population Mitochondria Different-Phenotype (%) (Fibroblast; [3]): 37%
Population Mitotic Cells (%) (Fibroblast; [3]): 53%
Population Normal (%) (Fibroblast; [3]): 86%
Population Pyknosed Nuclei (%) (Fibroblast; [3]): 43%
Population Tubulin-Different-Phenotype (%) (Fibroblast; [3]): 88%
Total Cell Count (Fibroblast; [3]): 137
Population Apoptotic (%) (Fibroblast; [4]): 55%
Population Healthy Nuclei (%) (Fibroblast; [4]): 74%
Population Hoechst High Intensity Objects (%) (Fibroblast; [4]): 3%
Population Membrane Permeable-Phenotype (%) (Fibroblast; [4]): 46%
Population Mitochondria Different-Phenotype (%) (Fibroblast; [4]): 73%
Population Mitotic Cells (%) (Fibroblast; [4]): 44%
Population Normal (%) (Fibroblast; [4]): 96%
Population Pyknosed Nuclei (%) (Fibroblast; [4]): 12%
Population Tubulin-Different-Phenotype (%) (Fibroblast; [4]): 100%
Total Cell Count (Fibroblast; [4]): 99
Population Apoptotic (%) (Fibroblast; [5]): 31%
Population Fragmented Nuclei (%) (Fibroblast; [5]): 20%
Population Healthy Nuclei (%) (Fibroblast; [5]): 56%
Population Hoechst High Intensity Objects (%) (Fibroblast; [5]): 13%
Population Membrane Permeable-Phenotype (%) (Fibroblast; [5]): 39%
Population Mitochondria Different-Phenotype (%) (Fibroblast; [5]): 9%
Population Mitotic Cells (%) (Fibroblast; [5]): 68%
Population Normal (%) (Fibroblast; [5]): 86%
Population Pyknosed Nuclei (%) (Fibroblast; [5]): 23%
Population Tubulin-Different-Phenotype (%) (Fibroblast; [5]): 73%
Total Cell Count (Fibroblast; [5]): 109
Population Apoptotic (%) (Fibroblast; [6]): 40%
Population Fragmented Nuclei (%) (Fibroblast; [6]): 7%
Population Healthy Nuclei (%) (Fibroblast; [6]): 88%
Population Hoechst High Intensity Objects (%) (Fibroblast; [6]): 5%
Population Membrane Permeable-Phenotype (%) (Fibroblast; [6]): 6%
Population Mitochondria Different-Phenotype (%) (Fibroblast; [6]): 11%
Population Mitotic Cells (%) (Fibroblast; [6]): 60%
Population Normal (%) (Fibroblast; [6]): 94%
Population Pyknosed Nuclei (%) (Fibroblast; [6]): 4%
Population Tubulin-Different-Phenotype (%) (Fibroblast; [6]): 15%
Total Cell Count (Fibroblast; [6]): 83
Population Apoptotic (%) (Fibroblast; [7]): 36%
Population Fragmented Nuclei (%) (Fibroblast; [7]): 17%
Population Healthy Nuclei (%) (Fibroblast; [7]): 43%
Population Hoechst High Intensity Objects (%) (Fibroblast; [7]): 13%
Population Membrane Permeable-Phenotype (%) (Fibroblast; [7]): 31%
Population Mitochondria Different-Phenotype (%) (Fibroblast; [7]): 39%
Population Mitotic Cells (%) (Fibroblast; [7]): 63%
Population Normal (%) (Fibroblast; [7]): 86%
Population Pyknosed Nuclei (%) (Fibroblast; [7]): 39%
Population Tubulin-Different-Phenotype (%) (Fibroblast; [7]): 87%
Total Cell Count (Fibroblast; [7]): 128
Population Apoptotic (%) (Fibroblast; [8]): 56%
Population Fragmented Nuclei (%) (Fibroblast; [8]): 9%
Population Healthy Nuclei (%) (Fibroblast; [8]): 58%
Population Hoechst High Intensity Objects (%) (Fibroblast; [8]): 5%
Population Membrane Permeable-Phenotype (%) (Fibroblast; [8]): 41%
Population Mitochondria Different-Phenotype (%) (Fibroblast; [8]): 81%
Population Mitotic Cells (%) (Fibroblast; [8]): 43%
Population Normal (%) (Fibroblast; [8]): 94%
Population Pyknosed Nuclei (%) (Fibroblast; [8]): 31%
Population Tubulin-Different-Phenotype (%) (Fibroblast; [8]): 100%
Total Cell Count (Fibroblast; [8]): 120
Population Apoptotic (%) (Fibroblast; [9]): 31%
Population Fragmented Nuclei (%) (Fibroblast; [9]): 28%
Population Healthy Nuclei (%) (Fibroblast; [9]): 55%
Population Hoechst High Intensity Objects (%) (Fibroblast; [9]): 14%
Population Membrane Permeable-Phenotype (%) (Fibroblast; [9]): 23%
Population Mitochondria Different-Phenotype (%) (Fibroblast; [9]): 3%
Population Mitotic Cells (%) (Fibroblast; [9]): 68%
Population Normal (%) (Fibroblast; [9]): 85%
Population Pyknosed Nuclei (%) (Fibroblast; [9]): 15%
Population Tubulin-Different-Phenotype (%) (Fibroblast; [9]): 58%
Total Cell Count (Fibroblast; [9]): 118
Population Apoptotic (%) (Fibroblast; [10]): 0%
Population Fragmented Nuclei (%) (Fibroblast; [10]): 25%
Population Healthy Nuclei (%) (Fibroblast; [10]): 73%
Population Hoechst High Intensity Objects (%) (Fibroblast; [10]): 13%
Population Membrane Permeable-Phenotype (%) (Fibroblast; [10]): 34%
Population Mitochondria Different-Phenotype (%) (Fibroblast; [10]): 5%
Population Mitotic Cells (%) (Fibroblast; [10]): 100%
Population Normal (%) (Fibroblast; [10]): 86%
Population Pyknosed Nuclei (%) (Fibroblast; [10]): 1%
Population Tubulin-Different-Phenotype (%) (Fibroblast; [10]): 70%
Total Cell Count (Fibroblast; [10]): 87
Population Apoptotic (%) (Fibroblast; [11]): 62%
Population Fragmented Nuclei (%) (Fibroblast; [11]): 31%
Population Healthy Nuclei (%) (Fibroblast; [11]): 46%
Population Hoechst High Intensity Objects (%) (Fibroblast; [11]): 17%
Population Membrane Permeable-Phenotype (%) (Fibroblast; [11]): 26%
Population Mitochondria Different-Phenotype (%) (Fibroblast; [11]): 51%
Population Mitotic Cells (%) (Fibroblast; [11]): 37%
Population Normal (%) (Fibroblast; [11]): 82%
Population Pyknosed Nuclei (%) (Fibroblast; [11]): 21%
Population Tubulin-Different-Phenotype (%) (Fibroblast; [11]): 86%
Total Cell Count (Fibroblast; [11]): 134
Population Apoptotic (%) (Fibroblast; [12]): 50%
Population Fragmented Nuclei (%) (Fibroblast; [12]): 37%
Population Healthy Nuclei (%) (Fibroblast; [12]): 57%
Population Hoechst High Intensity Objects (%) (Fibroblast; [12]): 50%
Population Membrane Permeable-Phenotype (%) (Fibroblast; [12]): 21%
Population Mitochondria Different-Phenotype (%) (Fibroblast; [12]): 34%
Population Mitotic Cells (%) (Fibroblast; [12]): 50%
Population Normal (%) (Fibroblast; [12]): 50%
Population Pyknosed Nuclei (%) (Fibroblast; [12]): 5%
Population Tubulin-Different-Phenotype (%) (Fibroblast; [12]): 82%
Total Cell Count (Fibroblast; [12]): 160
Growth Rate (HEK-293T; [13]): 0
Growth Rate (HEK-293T; 6 h, replicate number 1, timepoint 6 hours): 0
Growth Rate (HEK-293T; [14]): 0
Growth Rate (HEK-293T; [15]): 0
Growth Rate (HEK-293T; [16]): 0
Growth Rate (U2OS; [13]): 1
Growth Rate (U2OS; 0 h, replicate number 2, timepoint 0 hours): 0
Growth Rate (U2OS; 6 h, replicate number 2, timepoint 6 hours): 1
Growth Rate (U2OS; [14]): 1
Growth Rate (U2OS; [15]): 1
Growth Rate (U2OS; [16]): 1
